# In ChEMBL document CHEMBL1275442, “Pharmacokinetics and tissue distribution of anidulafungin in rats” (Antimicrob Agents Chemother, 2008):
# How the values were obtained:
# [1] = tested on: Cerebrum; assay: Drug level in Long Evans rat cerebrum assessed as radioactivity per gram of tissue at 5 mg/kg, iv administered as single bolus dose measured 72 hrs postdose by autoradiography; format: ADME, organism-based; parameters: dose 5 mg/kg, route intravenous; details: in vivo
# Outline: (§1)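 Male pigmented Long Evans (HsdBlu:LE) rats, 7.5 weeks old, 202 to 217 g, single iv [¹⁴C]anidulafungin; one rat per sampling time. Euthanized by isoflurane and cardiac-puncture exsanguination. Sagittal whole-body sections quantified by phosphorimaging autoradiography, single samples corrected for section thickness across multiple sections per tissue. Concentrations (μg eq/g drug-derived radioactivity) interpolated from least-squares standard curves per scan.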
# [2] = tested on: Muscle tissue; assay: Cmax in F344 rat muscle assessed as total compound-derived radioactivity per gram of tissue at 5 mg/kg, iv administered as single bolus dose […]; format: ADME, organism-based; parameters: dose 5 mg/kg, route intravenous; details: in vivo
# Outline: (§2)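 Same F344 study: single 5 mg/kg IV [¹⁴C]anidulafungin given over about 5 min. Total drug-derived radioactivity (parent plus metabolites) counted by liquid scintillation, in […]. Noncompartmental analysis of the composite mean profile.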
# [3] = tested on: Plasma; assay: Tmax in F344 rat plasma assessed as total compound-derived radioactivity at 5 mg/kg, iv administered as single bolus dose […]; format: ADME, organism-based; parameters: dose 5 mg/kg, route intravenous; details: in vivo
# Outline: (§3)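 Male F344 rats, 10 to 11 weeks old and 223.6 to 243.8 g, got one iv dose of [14C]anidulafungin at 5 mg/kg over about 5 min. Blood, CSF, kidney, liver, lung, quadriceps, spleen and skin were sampled predose and at 0.083 to 72 h, 3 rats per time. Total radioactivity (parent plus metabolites) was measured by liquid scintillation counting. Parameters were noncompartmental, from a composite mean profile.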
# [4] = tested on: Lung; assay: Drug level in Long Evans rat lung assessed as radioactivity per gram of tissue at 5 mg/kg, iv administered as single bolus dose measured 168 hrs postdose by autoradiography; format: ADME, organism-based; parameters: dose 5 mg/kg, route intravenous; details: in vivo; outline: as §1
# [5] = tested on: Zone of skin; assay: Drug level in Long Evans rat skin assessed as radioactivity per gram of tissue at 5 mg/kg, iv administered as single bolus dose measured 0.5 hrs postdose by autoradiography; format: ADME, organism-based; parameters: dose 5 mg/kg, route intravenous; details: in vivo
# Outline: (§4)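 Male pigmented Long Evans (HsdBlu:LE) rats, 7.5 weeks old and 202 to 217 g, got a single iv dose of [14C]anidulafungin at 5 mg/kg. One rat per time point (0.5, 6, 12, 24, 72, 168 h) was euthanised by isoflurane and cardiac-puncture exsanguination. Sagittal whole-body sections were quantified by phosphorimaging. Samples were thickness-corrected, and concentrations (μg eq/g) were interpolated from least-squares standard curves.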
# [6] = Tmax in F344 rat plasma at 5 mg/kg, iv administered as single bolus dose by HPLC method; format: ADME, organism-based; parameters: dose 5 mg/kg, route intravenous
# Outline: (§5)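 F344 males, 10 to 11 weeks old and 223.6 to 243.8 g, got a single 5 mg/kg iv dose of [14C]anidulafungin over about 5 min. Plasma and tissues were collected predose and at 0.083 to 72 h, n = 3 per time point. Parent drug was quantified by HPLC-UV, with LLOQ/ULOQ of 20/5,120 ng/ml in plasma and 220/56,320 ng/g in tissue. Noncompartmental parameters came from a composite mean concentration-time profile.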
# [7] = tested on: Cerebrospinal fluid; assay: Cmax in F344 rat cerebrospinal fluid assessed as total compound-derived radioactivity per gram of tissue at 5 mg/kg, iv administered as single bolus dose […]; format: ADME, organism-based; parameters: dose 5 mg/kg, route intravenous; details: in vivo; outline: as §2
# [8] = Drug level in Long Evans rat eye assessed as radioactivity per gram of tissue at 5 mg/kg, iv administered as single bolus dose measured 168 hrs postdose by autoradiography; format: ADME, organism-based; parameters: dose 5 mg/kg, route intravenous; details: in vivo; outline: as §1
# [9] = Cmax in F344 rat muscle at 5 mg/kg, iv administered as single bolus dose after 30 min by HPLC method; format: ADME, organism-based, Muscle tissue; parameters: dose 5 mg/kg, route intravenous
# Outline: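 Male F344 rats, 10–11 weeks, 223.6–243.8 g, given one IV dose of [¹⁴C]anidulafungin, 5 mg/kg, over about 5 min. Tissues and blood sampled at 0.083–72 h (n = 3 rats per time). Parent drug measured by HPLC; LLOQ/ULOQ were 20/5,120 ng/ml for plasma and 220/56,320 ng/g for tissue. Noncompartmental parameters taken from the composite mean profile.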
# [10] = tested on: Kidney; assay: Drug level in Long Evans rat kidney assessed as low disposition of radioactivity per gram of tissue at 5 mg/kg, iv administered as single bolus dose measured 6 hrs postdose by autoradiography; format: ADME, organism-based; parameters: dose 5 mg/kg, route intravenous; details: in vivo; outline: as §1
# [11] = tested on: Kidney; assay: Drug level in Long Evans rat kidney assessed as low disposition of radioactivity per gram of tissue at 5 mg/kg, iv administered as single bolus dose measured 24 hrs postdose by autoradiography; format: ADME, organism-based; parameters: dose 5 mg/kg, route intravenous; details: in vivo; outline: as §1
# [12] = tested on: Liver; assay: Drug level in Long Evans rat liver assessed as high disposition of radioactivity per gram of tissue at 5 mg/kg, iv administered as single bolus dose measured 24 hrs postdose by autoradiography; format: ADME, organism-based; parameters: dose 5 mg/kg, route intravenous; details: in vivo; outline: as §1
# [13] = tested on: Cerebrospinal fluid; assay: Half life in F344 rat cerebrospinal fluid assessed as total compound-derived radioactivity at 5 mg/kg, iv administered as single bolus dose […]; format: ADME, organism-based; parameters: dose 5 mg/kg, route intravenous; details: in vivo; outline: as §3
# [14] = tested on: Lung; assay: Drug level in Long Evans rat lung assessed as radioactivity per gram of tissue at 5 mg/kg, iv administered as single bolus dose measured 6 hrs postdose by autoradiography; format: ADME, organism-based; parameters: dose 5 mg/kg, route intravenous; details: in vivo; outline: as §1
# [15] = tested on: Kidney; assay: Drug level in Long Evans rat kidney assessed as high disposition of radioactivity per gram of tissue at 5 mg/kg, iv administered as single bolus dose measured 72 hrs postdose by autoradiography; format: ADME, organism-based; parameters: dose 5 mg/kg, route intravenous; details: in vivo; outline: as §1
# [16] = tested on: Zone of skin; assay: Drug level in Long Evans rat skin assessed as radioactivity per gram of tissue at 5 mg/kg, iv administered as single bolus dose measured 6 hrs postdose by autoradiography; format: ADME, organism-based; parameters: dose 5 mg/kg, route intravenous; details: in vivo; outline: as §4
# [17] = Drug level in Long Evans rat eye assessed as radioactivity per gram of tissue at 5 mg/kg, iv administered as single bolus dose measured 24 hrs postdose by autoradiography; format: ADME, organism-based; parameters: dose 5 mg/kg, route intravenous; details: in vivo; outline: as §1
# [18] = tested on: Cerebrospinal fluid; assay: Drug level in Long Evans rat cerebrospinal fluid assessed as radioactivity per gram of tissue at 5 mg/kg, iv administered as single bolus dose measured 0.5 hrs postdose by autoradiography; format: ADME, organism-based; parameters: dose 5 mg/kg, route intravenous; details: in vivo; outline: as §1
# [19] = tested on: Spleen; assay: AUC (0 to infinity) in F344 rat spleen assessed as total compound-derived radioactivity per gram of tissue at 5 mg/kg, iv administered as single bolus dose […]; format: ADME, organism-based; parameters: time infinity, dose 5 mg/kg, route intravenous; details: in vivo; outline: as §2
# [20] = tested on: Kidney; assay: Cmax in F344 rat kidney assessed as total compound-derived radioactivity per gram of tissue at 5 mg/kg, iv administered as single bolus dose after 30 mins by HPLC method; format: ADME, organism-based; parameters: dose 5 mg/kg, route intravenous; details: in vivo, 0.5 h; outline: as §2
# [21] = tested on: Blood; assay: Drug level in Long Evans rat blood assessed as radioactivity per gram of tissue at 5 mg/kg, iv administered as single bolus dose measured 12 hrs postdose by autoradiography; format: ADME, organism-based; parameters: dose 5 mg/kg, route intravenous; details: in vivo; outline: as §1
# [22] = tested on: Plasma; assay: Cmax in F344 rat plasma assessed as total compound-derived radioactivity per gram of tissue at 5 mg/kg, iv administered as single bolus dose after 5 mins by HPLC method; format: ADME, organism-based; parameters: dose 5 mg/kg, route intravenous; details: in vivo; outline: as §2
# [23] = tested on: Cerebrum; assay: Drug level in Long Evans rat cerebrum assessed as radioactivity per gram of tissue at 5 mg/kg, iv administered as single bolus dose measured 168 hrs postdose by autoradiography; format: ADME, organism-based; parameters: dose 5 mg/kg, route intravenous; details: in vivo; outline: as §1
# [24] = tested on: Lung; assay: Drug level in Long Evans rat lung assessed as radioactivity per gram of tissue at 5 mg/kg, iv administered as single bolus dose measured 0.5 hrs postdose by autoradiography; format: ADME, organism-based; parameters: dose 5 mg/kg, route intravenous; details: in vivo; outline: as §1
# [25] = Tmax in F344 rat kidney at 5 mg/kg, iv administered as single bolus dose by HPLC method; format: ADME, organism-based; parameters: dose 5 mg/kg, route intravenous; outline: as §5
# [26] = tested on: Muscle tissue; assay: Drug level in Long Evans rat muscle assessed as radioactivity per gram of tissue at 5 mg/kg, iv administered as single bolus dose measured 0.5 hrs postdose by autoradiography; format: ADME, organism-based; parameters: dose 5 mg/kg, route intravenous; details: in vivo; outline: as §1
structure (smiles),measurement,setting,value
CCCCCOc1ccc(-c2ccc(-c3ccc([14C](=O)N[C@H]4C[C@@H](O)[C@@H](O)NC(=O)[C@@H]5[C@@H](O)[C@@H](C)CN5C(=O)[C@H]([C@@H](C)O)NC(=O)[C@H]([C@H](O)[C@@H](O)c5ccc(O)cc5)NC(=O)[C@@H]5C[C@@H](O)CN5C(=O)[C@H]([C@@H](C)O)NC4=O)cc3)cc2)cc1 [14C-ANIDULAFUNGIN],Drug uptake,[1],0.47 ugequiv
same,Cmax,[2],4.16 ugequiv/g
same,Tmax,[3],4.98 min
same,Drug uptake,[4],0.96 ugequiv
same,Drug uptake,[5],5.42 ugequiv
same,Tmax,[6],4.98 min
same,Cmax,[7],0.07 ugequiv/g
same,Drug uptake,[8],0.6 ugequiv
same,Cmax,[9],3840 ng/g
same,Drug uptake,[10],8.45 ugequiv
same,Drug uptake,[11],4.41 ugequiv
same,Drug uptake,[12],29.63 ugequiv
same,t1/2,[13],53.8 h
same,Drug uptake,[14],22.88 ugequiv
same,Drug uptake,[15],7.32 ugequiv
same,Drug uptake,[16],5.39 ugequiv
same,Drug uptake,[17],2.07 ugequiv
same,Drug uptake,[18],5.51 ugequiv
same,AUC,[19],1152.68 ugequiv.hr/g
same,Cmax,[20],19.63 ugequiv/g
same,Drug uptake,[21],2.55 ugequiv
same,Cmax,[22],7.57 ugequiv/g
same,Drug uptake,[23],0.6 ugequiv
same,Drug uptake,[24],22.31 ugequiv
same,Tmax,[25],30 min
same,Drug uptake,[26],3.45 ugequiv
